Source: PubChem (several laboratories)
Diaphorase act – diaphorase activation or chemical reduction counter-screen | activation factor at 20 µM | Diaphorase/resazurin coupled assay, resorufin fluorescence, 16 min; hits give high values; 1 = vehicle wells, 0 = NADH-free wells | 0.005% of 190,000 active | AID 1229;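 active = diaphorase activity raised at least twofold by the compound at 20 µM; inactive = activation factor below 2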
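Material: purified diaphorase enzyme from Clostridium kluyveri; Also added: 0.114 mM NADH and 0.1 mM resazurin, final amounts; Doses: single compound dose of 20 µM, 1% DMSO final; Times: 16 min enzyme reaction, ambient temperature; Detection: resorufin fluorescence, excitation 544 nm, emission 590 nm; Measure: increased resorufin signal from activators or reducing compounds.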
PMI act hi M6P – PMI (human) activation, high substrate; P34949; coupled PMI enzyme assay, resazurin fluorescence, 20 min; hits give high values; 1 = untreated enzyme, 0 = substrate-free blank; activation factor at 20 µM; 0.34% of 190,000 active; AID 1216;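 active = activation factor of 2 or more at 20 µM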
Target sequence (P34949 whole entry, looked up): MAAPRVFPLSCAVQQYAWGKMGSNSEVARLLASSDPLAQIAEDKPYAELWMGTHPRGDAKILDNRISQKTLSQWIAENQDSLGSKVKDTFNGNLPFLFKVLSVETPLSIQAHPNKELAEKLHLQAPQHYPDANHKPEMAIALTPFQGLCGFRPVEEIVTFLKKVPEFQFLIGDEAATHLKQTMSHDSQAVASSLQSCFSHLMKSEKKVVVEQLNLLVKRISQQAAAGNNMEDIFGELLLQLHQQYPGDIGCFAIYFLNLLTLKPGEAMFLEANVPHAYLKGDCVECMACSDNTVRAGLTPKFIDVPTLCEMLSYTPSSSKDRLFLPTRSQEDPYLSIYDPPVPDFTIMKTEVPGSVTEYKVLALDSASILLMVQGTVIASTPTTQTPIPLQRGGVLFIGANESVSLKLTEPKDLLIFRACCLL
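Material: human phosphomannose isomerase with PGI, G6PDH, diaphorase coupling enzymes. Quantity: 15 ng/mL PMI. Medium: HEPES pH 7.4 buffer with MgCl2 and Tween-20. Reagent: Near-saturating mannose-6-phosphate, 1.0 mM. Compound: 20 µM single dose. Times: enzyme reaction with compound 20 min at room temperature. Detection: resorufin fluorescence at Ex 544/Em 590 nm.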
PMI act – phosphomannose isomerase (human) activation; P34949; purified human PMI, coupled resazurin fluorescence, 20 min; hits give high values; 1 = vehicle control, 0 substrate-free wells; activation factor at 20 µM; 0.005% of 190,000 active;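 active = activation factor of 2 or more at 20 µM, relative to plate controls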
Avidin fluor – compound fluoresces at 488/530 nm on avidin beads | AID 1775 | compound fluorescence 488/530 nm, flow cytometry; hits give high values | fluorescence (KMESF) at 10 µM | 0.38% of 220,000 active; in the data active = fluorescence above about 47
GSH fluor – GSH bead compound fluorescence profile; GSH beads flow cytometry, compound fluorescence 488/530 nm; hits give high values; fluorescence (KMESF) at 10 µM; 0.25% of 190,000 active; AID 1776; in the data active = fluorescence above about 89;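 note: glutathione beads carrying GST-tagged Bcl family fusion proteins plus one bare bead set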
p47phox inh – p47phox (human) inhibition | inhibition, % at 24.7 µM | P14598 | p47phox/p22phox peptide binding, fluorescence polarization, 2 h | 0.53% of 220,000 active;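 active = inhibition above about 30%, limit read from the data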
Hits are given with their value; - = inactive; . = no result given. Only some compounds are listed: those with a hit (about 1.4% of all), similar ones and a draw of the others.

SMILES	Diaphorase act	PMI act hi M6P	PMI act	Avidin fluor	GSH fluor	p47phox inh
COc1cccc(C(=O)NC2CC3CCCC(C2)N3CC(=O)Nc2ccc(N(C)C)cc2)c1 (centres undefined)	-	-	-	-	-	-
Cc1[nH]c2ccccc2c1C(c1ccncc1)N1CCN(c2ccccc2F)CC1 (centres undefined)	-	-	-	92	-	-
O=[N+]([O-])C1=CC=C2C(=NC3(CCCCC3)N2O)C1=NC1CCCCC1	-	-	-	-	-	48
COC(=O)N[C@H](CC(C)=O)c1ccccc1	-	-	-	-	-	-
CCCc1ccc(C(=O)NNc2ccc(F)cc2)cc1	.	.	.	-	.	-
Cc1ccc(SCc2cc(=O)[nH]c(Nc3nc(C)c4ccccc4n3)n2)cc1	-	-	-	-	-	-
CCC1(CC)Cc2ccccc2C(N)=C1C#N	-	-	-	63	-	-
Fc1ccccc1/C=C1\CCCC2=C1NC(=S)NC2c1ccccc1F (centres undefined)	-	2.2	-	-	-	-
Brc1ccc(C2=Nc3cccc4cccc(c34)N2)o1	-	-	-	-	-	-
Cc1nc2ncnn2c(C)c1CCC(=O)NC(C)c1ccc2c(c1)OCCO2 (centres undefined)	-	-	-	-	-	-
O=C(Nc1nnc(-c2ccccc2F)s1)c1cccnc1	-	-	-	-	-	73
COc1ccc(-c2cn3c(C)c(C(=O)Nc4cc(NC(C)=O)ccc4OC)sc3n2)cc1	-	-	-	-	-	-
COc1cc(C(C)=O)ccc1COc1ccc(C(=O)O)cc1OC	.	.	.	-	.	-
CCC(CO)NCc1ccc(Br)cc1 (centres undefined)	-	-	-	-	-	-
CCn1cc(CN2CCN(Cc3cccc(OC)c3)C(CCO)C2)c(C)n1 (centres undefined)	.	.	.	-	-	-
O=C(CN1C(=O)NC2(CCCC2)C1=O)Nc1nc(-c2ccc(F)cc2)cs1	-	-	-	-	-	-
O=c1[nH]nc(CNc2ccc(Cl)cc2Cl)c2ccccc12	-	-	-	-	-	-
C=CCNC(=O)c1ccc(Cn2c(=S)[nH]c3cc4c(cc3c2=O)OCO4)cc1	-	-	-	47	-	-
COc1cccc(NC2C=CS(=O)(=O)C2)c1 (centres undefined)	-	-	-	-	-	-
O=C(Nc1ccccc1C(F)(F)F)c1cc(S(=O)(=O)N2CCOCC2)ccc1F	-	-	-	-	-	-
Cc1nc(OCC(=O)c2ccc(Cl)cc2)c(C#N)c2c1COC(C)(C)C2	-	-	-	-	-	122
Fc1ccc(N/N=C(/c2ccccc2)c2ccccn2)cc1	-	2	-	-	-	-
COc1ccc(Cn2c(SCc3ccc(C)cc3)nc3cc(OC)c(OC)cc3c2=N)cc1Cl	-	-	-	-	-	35
Cc1occc1C(=O)NNC(=O)NC12CC3CC(CC(C3)C1)C2	-	-	-	-	-	36
O=C(c1c[nH]c2ccc(S(=O)(=O)N3CCC4(CC3)OCCO4)cc2c1=O)N1CCOCC1	-	-	-	51	-	-
SMILES	Diaphorase act	PMI act hi M6P	PMI act	Avidin fluor	GSH fluor	p47phox inh
CCCCCCN1C=CC(=C/C=C(\C#N)C(=O)OCC)C=C1	-	-	-	-	-	33
CNC(=O)CCc1[nH]c2ccccc2c1Sc1ccccc1	-	-	-	-	-	33.5
CCOC(=O)COc1c(Br)cc(/C=C2\SC(=O)N(CC(=O)N3CCCC3)C2=O)cc1OC	-	-	-	80	-	-
CCCCN(CCCC)CCn1cnc2c([nH]c3ccc(OC)cc32)c1=O	-	-	-	-	-	-
COc1ccc(S(=O)(=O)c2ccc(OC)cc2)cc1	-	-	-	-	-	-
COc1cc(N2CCCC2)c(OC)cc1/C=C(/C#N)c1ccc(Br)cc1	-	-	-	59	-	-
COc1ccc(NC(=O)Cn2cc(S(=O)(=O)Cc3ccccc3)c3ccccc32)c(OC)c1	-	-	-	-	-	-
COc1ccc(N2CSC3=C(C#N)C(c4cc(OC)c(OC)cc4OC)CC(=O)N3C2)c(OC)c1 (centres undefined)	-	-	-	-	-	33
